Tested on: MS2 coat protein
Test: apparent Kd, MS2 coat protein; higher = weaker binding; RNA-MaP array; FMN 200 µM where present
In short: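 Two titrations, one without ligand and one with constant ligand, were run with SNAP-549-labelled MS2 coat protein from 0.7 or 1.5 nM, doubling to 3 µM. The targets were designs transcribed by stalled E. coli RNA polymerase on Illumina sequencing-chip clusters, in 100 mM Tris-HCl pH 7.5, 80 mM KCl, 4 mM MgCl2, BSA, DTT, yeast tRNA and Tween-20. The apparent Kd is the median of filtered per-cluster binding-curve fits, with green signal normalised to red-channel RNA signal and control-cluster median Fmax.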

[1] = designed as: OFF switch for flavin mononucleotide, no ligand
[2] = ligand present: flavin mononucleotide, designed as: OFF switch for flavin mononucleotide
[3] = designed as: ON switch for flavin mononucleotide, no ligand
[4] = ligand present: flavin mononucleotide, designed as: ON switch for flavin mononucleotide

Row | Sequence | apparent Kd [1] | apparent Kd [2] | apparent Kd [3] | apparent Kd [4]
1 | GGUUGUCAUAGUCAUCCUUUCCGUACAUGAGGAUCACCCAUGUAGGAUAUGCUACUCUCGGUGUGGCAGAAGGGCGUGUGUCUU | 18.2 nM | 18.8 nM |  | 
2 | AUUGUUAAGGUAGGAUAUAGUAAAAUGAUUUAAUUAGAAGGAUCUCACAUGAGGAUCACCCAUGUAAUAGGAUUACCCAUGUAU | 32.8 nM | 23.6 nM |  | 
3 | UCACGGGAUUGAGGAUAUAUAUGAAUUUUUUUUAUAGAAGGCAAAAUGUUAGAUUAUUCACUAUACAUGAGGAUCACCCAUGUU | 26.9 nM | 24.2 nM |  | 
4 | AUAGGCCUAGGAUAUACAUGAGGAUCACCCAUGUUAAUAAUUCGAUCAUGAUAAACGUGUAGAAGGAGGAAUAA | 32.9 nM | 36.9 nM |  | 
5 | UAAUUAAGUGUGAGGAUAUGCUGGUCCUUGGAUCAGCAGAAGGCACAUGAGGAUCACCCAUGUAAAUUAUUUAU | 103 nM | 437 nM |  | 
6 | GGGUACAUCGGAGGAUAUCAUGUAAAUACAUGAGGAUCACCCAUGUCGAUGGAGACAUCGGAGACUGAGAAGGCCGAUGUACCG |  |  | 41.8 nM | 7.18 nM
7 | GUUUACGCGGAAGGAUAUACAUUUGACAUCUUGAUGCGCGCAAUACUCACAUGAGGAUCACCCAUGUAGAAGGUCUGCGAAAGA | 15.1 nM | 24.9 nM |  | 
8 | GUGCAUUCGUAGAAGGGUGACAUGAGGAUCACCCAUGUGCGCUGGGCUCAGGAUGCCUCAGCGCCACAGGAUAUACGAAGCACC |  |  | 97.6 nM | 35.1 nM
9 | AGAUAUGAUGCAGGAUAUCUAUCUUGAAUGAGGAGAGAAGGGCAAGCAGAGAGAUAAGCCUUAUUACAUGAGGAUCACCCAUGU | 10.3 nM | 8.56 nM |  | 
10 | GUUAUGUCAGGAUAUGCUUAUGAUGAGUGCUCAGACAUGAUGCAGAAGGGACAUGAGGAUCACCCAUGUACUGA | 25.4 nM | 63.9 nM |  | 
11 | GUGUACAGAGGAUAUAUAUGAGCAUGGAAACAUGCAACUUCACAUGAGGAUCACCCAUGUAGAAGGCUGUACAC | 14.2 nM | 14.3 nM |  | 
12 | CCGGCUGCUGUGAGGAUAUGCCUGUGGGUCCGCGGGCAGAAGGCACAUGAGGAUCACCCAUGUCCUGCGGUCCC | 27.1 nM | 28.3 nM |  | 
13 | GUCGAGUGAGGAUAUGGUGAGUAGUGCCUGAGCGCUGCUCACCAGAAGGCACAUGAGGAUCACCCAUGUAUAAC | 23.7 nM | 41.7 nM |  | 
14 | AAUAAACUCACAGGAUAUAGCAGAGGUCGCCUGAACUUACAGGCGACUAUGCUAGAAGGGUGACCACAUGAGGAUCACCCAUGU |  |  | 974 nM | 170 nM
15 | GGAGCACACAUUAACAUGAGGAUCACCCAUGUCAAAAGACAUGAGGAUAUGGAUCCGAAAAGGAUCCAGAAGGCAUUGUGCUCC |  |  | 372 nM | 28.2 nM
16 | AGAUUCAUGGCCCGUUCGGGCCCACAUGAGGAUCACCCAUGUGAGGAUAUGAUGUACCUGAUUCAUCAGAAGGCGCAUGCGAAA | 7.32 nM | 20.5 nM |  | 
17 | UAUAUGUCAGGAUAUCGAUUGGAAUGGAAUUUAGUUUUGGUCGAGAAGGGACAUGAGGAUCACCCAUGUUUUUC | 38.7 nM | 215 nM |  | 
18 | AAAGAAACAGGAUAUGUAGGCUGCGACAUGAGGAUCACCCAUGUGUCGGUAUACAGUCCUAUAGAAGGGUUAUGAC | 15.5 nM | 20.1 nM |  | 
19 | GAGUACUUAGGAUAUACAUGAGGAUCACCCAUGUCUAGGCGGCGCUGGGUCCCUCGCAGUAGAAGGAAGCGCUG | 24.6 nM | 42.3 nM |  | 
20 | GUCAGCUCGUGAGGAUAUACGUCACUGCUUCGGCAGUGAAAUUUCCUCACAUGAGGAUCACCCAUGUAGAAGGCACGAGCUGAU | 11.5 nM | 208 nM |  | 
21 | AAUAACAGAGGAUAUACUAUUUUAUGUGUUUGUUAUUUUAAACAUGAGGAUCACCCAUGUAGAAGGCUGAUUAA | 42 nM | 44.6 nM |  | 
22 | UAAAUAAGUGUGAGGAUAUGCUGGUCCUUGGAUCAGCAGAAGGCACAUGAGGAUCACCCAUGUAAUAUAUUUAU | 85.2 nM | 316 nM |  | 
23 | AAUUGACACGUAGGAUAUCGAUCUAAUUUAAUUCGAGAAGGACGCACAUGAGGAUCACCCAUGUUUAAUGGAUUAGACAUGUUG | 162 nM | 328 nM |  | 

Source: the EternaBench riboswitch data
